What was measured:
Rattus norvegicus [1] = species: Rattus norvegicus; assay: Effective dose was determined to increase the vasoResponse in rat; type: functional
Method in brief: (§1)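 Anesthetized (pentobarbital/barbital ip) male Charles River CD rats, 380–500 g, kept at 37 °C. Femoral artery blood pressure recorded. Control depressor response to bradykinin 1 μg/kg iv, then cumulative iv drug in 0.9% saline (1 mL/kg), 0.0033–0.27 mg/kg. Bk challenge 5 min after each dose. ED50 = dose giving a 50% change from control, by linear regression; N = 8.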

Rattus norvegicus [2] = assay: Effect on vasopressor response caused by angiotensin I (AI) in anesthetized normotensive rat, administered intravenously at dose 0.010 mg/kg; type: functional; details: dose 0.01 mg/kg; route intravenous
Method in brief: (§2)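 Male Charles River CD rats, 380–500 g, anesthetized with pentobarbital Na 15 mg/kg plus barbital 220 mg/kg ip, held at 37 °C. Femoral artery pressure recorded. AI 0.3 μg/kg and AII 0.1 μg/kg given iv as challenges. Cumulative iv drug in saline, 0.01–0.81 mg/kg, each dose followed by AI/AII challenges at 5-min intervals. ED50 = 50% change from control response, by linear regression.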

Canis familiaris [3] = assay: Effect on pressor response of angiotensin II in anesthetized dog, dose 0.1 mg/kg administered intravenously; type: functional, Canis lupus familiaris; details: route intravenous
Method in brief: (§3)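 Mongrel dogs, 7.3–15.5 kg, anesthetized with barbital/pentobarbital iv, tracheotomized and vagotomized, n = 4. Cumulative iv doses in saline (0.2 mL/kg) spaced 30 min apart. AI and AII 1 μg/kg iv challenges given after each dose; the second pre-dose set served as control.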

Canis familiaris [4] = assay: Effect on pressor response of angiotensin II in anesthetized dog, dose 0.9 mg/kg administered intravenously; type: functional, Canis lupus familiaris; details: route intravenous; method in brief: as §3
Rattus norvegicus [5] = assay: Activity against the bradykinin Response in anesthetized normotensive rat, administered intravenously at dose 0.0033 mg/kg; type: functional; details: route intravenous; method in brief: as §1
Rattus norvegicus [6] = assay: Effective dose to produce ACE inhibition in rat, administered intravenously; type: functional; details: iv; method in brief: as §2
Rattus norvegicus [7] = assay: Decrease in systolic blood pressure of Spontaneous Hypertensive Rats (SHR) pretreated with hydrochlorothiazide upon oral administration at 10 mm/kg; type: functional, Artery
Method in brief: (§4)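 Male SHR, 13 weeks old, given HCTZ 25 mg/kg po in 0.25% methylcellulose daily for 3 days. Drug given orally in water (5 mL/kg) 1 h after the third dose. Tail-cuff systolic pressure and pulse-count heart rate taken 1.5 h later after 20 min warming at 38 °C. ANOVA with Duncan's test; ED30 by linear regression.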

[8] = Half life was determined; type: ADME; details: rat
Method in brief: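 Rats anesthetized with pentobarbital/barbital received a single iv dose, 0.2 or 0.08 mg/kg. AI 0.3 μg/kg iv given at 5 min, then every 10 min for 210 min. Half-life = time for the AI pressor response to fall to 50% of its peak inhibition.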

Rattus norvegicus [9] = assay: Change in heart rate was determined at a dose 3 mg/kg; type: functional; method in brief: as §4
Rattus norvegicus [10] = assay: Effect on vasopressor response caused by angiotensin I (AI) in anesthetized normotensive rat, administered intravenously at dose 0.27 mg/kg; type: functional; details: route intravenous; method in brief: as §2
Rattus norvegicus [11] = assay: Percent decrease in angiotensin I pressor response was measured in rat, administered intravenously at dose 0.27 mg/kg; type: functional; details: route intravenous
Method in brief: (§5)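 Anesthetized (pentobarbital Na 15 mg/kg + barbital 220 mg/kg ip), tracheotomized male Charles River CD rats, 380–500 g, femoral cannulas, heated board at 37 °C. Control pressor responses to angiotensin I 0.3 μg/kg then angiotensin II 0.1 μg/kg iv; drug iv in 0.9% saline (free base), AI and AII repeated at 5-min intervals, cumulative 0.01–0.81 mg/kg. Peak arterial pressure rise versus control.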

Rattus norvegicus [12] = species: Rattus norvegicus; assay: Dose required to reduce systolic blood pressure by 30 mmHg in renal hypertensive rat; type: functional; details: Artery
Method in brief: (§6)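 Renal hypertensive rats were prepared by clipping the left renal artery (0.22-mm clip) in 4-week-old male CD rats and held 6 weeks. Overnight-fasted rats were dosed orally with aqueous solution (5 mL/kg), water as control. Tail-cuff systolic pressure and heart rate measured 2 h post-dose. ANOVA with Duncan's test; ED30 by linear regression.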

Rattus norvegicus [13] = assay: Percent decrease in angiotensin I pressor response was measured in rat, administered intravenously at dose 0.010 mg/kg; type: functional; details: dose 0.01 mg/kg; route intravenous; method in brief: as §5
Canis familiaris [14] = assay: Effect on pressor response of angiotensin II in conscious dog at 60-65 min, dose 0.5 mg/kg administered orally; type: functional, Canis lupus familiaris; details: route oral
Method in brief: (§7)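 Conscious fasted mongrel dogs of both sexes, 6.8–15.3 kg, with femoral cannulas. Drug given orally in 0.25% methylcellulose with 3% glycerin (2 mL/kg), n = 4 per dose. AI 0.3, AII 0.1 and NE 1 μg/kg iv challenges. The second pre-dose set served as control; response measured at 60–65 min post-dose.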

Rattus norvegicus [15] = assay: Effect on vasopressor response caused by angiotensin I (AI) in anesthetized normotensive rat, administered intravenously at dose 0.030 mg/kg; type: functional; details: dose 0.03 mg/kg; route intravenous; method in brief: as §2
Canis familiaris [16] = assay: Effect on pressor response of angiotensin I in conscious dog at 60-65 min, dose 0.5 mg/kg administered orally; type: functional, Canis lupus familiaris; details: route oral; method in brief: as §7
Rattus norvegicus [17] = assay: Change in heart rate was determined in renal hypertensive rat, administered orally at a dose 100 mg/kg; type: functional; details: route oral; method in brief: as §6
Canis familiaris [18] = assay: Effect on pressor response of angiotensin II in conscious dog at 60-65 min, dose 2 mg/kg administered orally; type: functional, Canis lupus familiaris; details: route oral; method in brief: as §7
Rattus norvegicus [19] = assay: Change in heart rate was determined in renal hypertensive rat, administered orally at a dose 3 mg/kg; type: functional; details: route oral; method in brief: as §6
Rattus norvegicus [20] = species: Rattus norvegicus; assay: Dose required to reduce systolic blood pressure by 30 mmHg; type: functional; details: Artery; method in brief: as §4
Rattus norvegicus [21] = assay: Hypotensive activity was determined in low-sodium treated rat, dose 30 mg/kg administered orally at 5 hr; type: functional; details: route oral
Method in brief: (§8)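 Male CD rats, 11 weeks old, kept on a sodium-deficient diet for 3 weeks and fasted overnight, were dosed orally with aqueous solutions (5 mL/kg), water as control. Systolic pressure measured by tail cuff at the stated post-dose time. ANOVA with Duncan's test.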

Rattus norvegicus [22] = assay: Effect on systolic blood pressure was determined in renal hypertensive rat, administered orally at a dose 30 mg/kg; type: functional, Artery; details: route oral; method in brief: as §6
Rattus norvegicus [23] = assay: Hypotensive activity was determined in low-sodium treated rat, dose 10 mg/kg administered orally at 5 hr; type: functional; details: route oral; method in brief: as §8
Rattus norvegicus [24] = assay: Percent decrease in angiotensin I pressor response was measured in rat, administered intravenously at dose 0.090 mg/kg; type: functional; details: dose 0.09 mg/kg; route intravenous; method in brief: as §5
Canis familiaris [25] = assay: Effect on pressor response of angiotensin I in anesthetized dog, dose 0.1 mg/kg administered intravenously; type: functional, Canis lupus familiaris; details: route intravenous; method in brief: as §3
Canis familiaris [26] = assay: Effect on pressor response of angiotensin I in conscious dog at 60-65 min, dose 2 mg/kg administered orally; type: functional, Canis lupus familiaris; details: route oral; method in brief: as §7

CCOC(=O)[C@H](CCc1ccccc1)N[C@@H](C)C(=O)N1C(=O)CC[C@H]1C(=O)O
ED50 (Rattus norvegicus [1]): 0.012 mg/kg
Response (Rattus norvegicus [2]): 45 mmHg
Blood pressure (Canis familiaris [3]): 64 mmHg
Blood pressure (Canis familiaris [4]): 73 mmHg
Response (Rattus norvegicus [5]): -44 mmHg
ED50 (Rattus norvegicus [6]): 0.13 mg/kg
Blood pressure (Rattus norvegicus [7]): 189 mmHg
half-life [8]: 120 min
Heart rate (Rattus norvegicus [9]): 374 beats min-1
Response (Rattus norvegicus [10]): 18 mmHg
Decrease (Rattus norvegicus [11]): 63%
ED30 (Rattus norvegicus [12]): 5.9 mg/kg
Decrease (Rattus norvegicus [13]): 6%
Blood pressure (Canis familiaris [14]): 48 mmHg
Response (Rattus norvegicus [15]): 39 mmHg
Blood pressure (Canis familiaris [16]): 47 mmHg
Heart rate (Rattus norvegicus [17]): 454 beats min-1
Blood pressure (Canis familiaris [18]): 40 mmHg
Heart rate (Rattus norvegicus [19]): 460 beats min-1
ED30 (Rattus norvegicus [20]): 3.5 mg/kg
Activity (Rattus norvegicus [21]): 132 mmHg
Activity (Rattus norvegicus [22]): 204 mmHg
Activity (Rattus norvegicus [23]): 143 mmHg
Decrease (Rattus norvegicus [24]): 31%
Blood pressure (Canis familiaris [25]): 60 mmHg
Blood pressure (Canis familiaris [26]): 8 mmHg

— ChEMBL document CHEMBL1122835, “Synthesis and pharmacology of the potent angiotensin-converting enzyme inhibitor N-[1(S)-(ethoxycarbonyl)-3-phenylpropyl]-(S)-alanyl-(S)-pyroglutamic acid” (J Med Chem, 1985)
